E-sel inducer = induces E-selectin expression in human endothelial cells; P16581; HUVEC E-selectin immunofluorescence imaging; normalized: neutral wells 0, TNF-alpha wells 100; activation, % at 7.58 µM; 260,000 tested, 0.37% active; AID 686992;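 active = mean E-selectin-positive cell signal at least 10% of the positive control, reached in at least 60% of replicates, without over 20% cell loss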
Target sequence (P16581 whole entry, looked up): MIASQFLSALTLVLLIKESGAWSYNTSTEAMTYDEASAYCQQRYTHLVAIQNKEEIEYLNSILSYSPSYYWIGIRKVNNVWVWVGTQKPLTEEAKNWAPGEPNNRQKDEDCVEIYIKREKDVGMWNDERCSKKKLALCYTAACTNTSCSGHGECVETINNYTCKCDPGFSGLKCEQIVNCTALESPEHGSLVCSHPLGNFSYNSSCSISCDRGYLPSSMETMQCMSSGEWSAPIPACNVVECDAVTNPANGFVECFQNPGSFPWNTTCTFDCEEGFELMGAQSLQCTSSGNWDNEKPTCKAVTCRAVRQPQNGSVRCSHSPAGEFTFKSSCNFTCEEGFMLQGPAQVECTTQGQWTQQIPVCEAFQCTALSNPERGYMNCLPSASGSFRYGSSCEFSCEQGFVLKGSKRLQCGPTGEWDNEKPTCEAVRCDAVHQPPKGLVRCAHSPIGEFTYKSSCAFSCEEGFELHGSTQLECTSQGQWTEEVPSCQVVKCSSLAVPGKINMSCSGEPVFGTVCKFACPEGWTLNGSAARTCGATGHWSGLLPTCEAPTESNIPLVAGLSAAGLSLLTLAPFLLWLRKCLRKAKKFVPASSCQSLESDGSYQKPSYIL
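Assay system: HUVEC, human umbilical vein endothelial cells / Amount: 3,000 HUVEC/well / Controls: TNF-alpha positive control, DMSO neutral control / Compound dosing: single concentration / Medium: EGM-2 over gelatin coat / Evaluation: percent E-selectin-positive cells / Signal: immunofluorescence imaging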
Numbers without * were called inactive. The sample as a whole holds a higher share of hits than the screen did.

SMILES | E-sel inducer
C[C@H](CO)N1C[C@H](C)[C@@H](CN(C)S(C)(=O)=O)Oc2ccc(NC(=O)C3CCCCC3)cc2CC1=O | 26.9*
Cn1c(-c2cccc(Br)c2)cnc1NCc1ccccc1O | 0.0
C[C@H](CO)N1C[C@H](C)[C@H](CN(C)C(=O)C2CCC2)Oc2ncc(C3=CCCC3)cc2C1=O | -0.2
CC(C)NC(=O)Nc1ccc2c(c1)CC(=O)N([C@@H](C)CO)C[C@@H](C)[C@@H](CN(C)Cc1ccc(Cl)c(Cl)c1)O2 | -8.1
CC1CCN(CC(=O)N2c3ccccc3CC2C)CC1 (configuration not stated) | 0.0
C[C@H](CO)N1C[C@H](C)[C@@H](CN(C)Cc2ccc3c(c2)OCO3)Oc2ccc(NC(=O)C3CC3)cc2CC1=O | -5.4
Cc1c(C(=O)NCc2ccco2)oc2ccc(Br)cc12 | 1.2
NC(=O)CSc1nnc(SCc2ccc(F)cc2)s1 | 27.2*
C[C@@H]1CN([C@H](C)CO)C(=O)c2cc(NC(=O)CCN3CCOCC3)ccc2O[C@@H]1CN(C)C(=O)NC1CCCCC1 | 3.9
C[C@H](CO)N1C[C@H](C)[C@H](CN(C)C)Oc2ccc(NC(=O)Nc3ccc4c(c3)OCO4)cc2CC1=O | 12.2
O=S(=O)(NCCc1csc(-c2ccc(C(F)(F)F)cc2)n1)c1ccc2c(c1)OCCO2 | 4.0
CCN(CC)c1ccc(C=Nc2cccnc2Cl)c(O)c1 | 0.0
NC(=O)C1CCN(c2nc(-c3ccccc3-c3ccccc3)cs2)CC1 | 138.9*
CC(C)NC(=O)N(C)C[C@H]1Oc2cc(Br)ccc2S(=O)(=O)N([C@@H](C)CO)C[C@H]1C | -0.3
C[C@@H]1CCCCO[C@H](CN(C)C(=O)c2ccncc2)[C@H](C)CN([C@H](C)CO)C(=O)c2cc(NC(=O)C3CCCCC3)ccc2O1 | -0.1
COc1ccc(NC2CCCN(C(=O)c3ccc4nc(C)c(C)nc4c3)C2)cc1OC (configuration not stated) | -0.1
CC(C)CC#Cc1cnc2c(c1)C(=O)N([C@H](C)CO)C[C@@H](C)[C@H](CN(C)C(=O)CN1CCOCC1)O2 | 0.4
Cc1[nH]c(C)c(S(=O)(=O)Nc2ccc(F)cc2Cl)c1C(=O)N1CCCC1 | -0.1
C[C@H](CO)N1C[C@H](C)[C@H](CN(C)S(=O)(=O)c2ccc(Cl)cc2)Oc2ccc(NS(=O)(=O)c3ccc(F)cc3)cc2CC1=O | 92.2*
N/C(=N\OC(=O)COc1ccc(Br)cc1Cl)c1ccncc1 | 1.3
C[C@@H]1CN([C@H](C)CO)C(=O)c2cc(NC(=O)C3CCCCC3)ccc2O[C@H]1CN(C)C(=O)Nc1ccc2c(c1)OCO2 | 176.9*
Cn1c(N)c(C(=O)COC(=O)CN2C(=O)c3ccccc3C2=O)c(=O)n(C)c1=O | 0.0
CCC(=O)N[C@H]1CC[C@H](CCNS(=O)(=O)c2ccc(Cl)cc2)O[C@H]1CO | -0.1
COc1ccccc1CC(Cc1nc2ccccc2[nH]1)c1nc2ccccc2[nH]1 (configuration not stated) | 176.0*
CN(CC(=O)Nc1ccccc1)CC(=O)Nc1ccc(F)cc1 | 12.6
SMILES | E-sel inducer
C[C@H](CO)N1C[C@H](C)[C@H](CN(C)S(=O)(=O)c2ccc(F)cc2)Oc2ccc(NS(=O)(=O)c3ccc(F)cc3)cc2CC1=O | -0.3
CO[C@H]1CN(C)C(=O)c2ccc(NC(=O)C3CC3)cc2OC[C@@H](C)N(C(=O)NC(C)C)C[C@H]1C | 0.2
C[C@@H]1CCCCO[C@H](CN(C)S(=O)(=O)c2cn(C)cn2)[C@@H](C)CN([C@@H](C)CO)C(=O)c2cc(NC(=O)Nc3ccccc3)ccc2O1 | -0.1
C=C(C)COc1ccc(-c2nc(N)ncc2-c2ccc(Cl)cc2)c(O)c1 | 0.3
CC(C)(C)[S@](=O)N1Cc2cc(C(=O)NCCN3CCCC3)nc(-c3cccc(-c4cccc(C#N)c4)c3)c2[C@@H]1CCO | 0.1
CC(C)CCNC(=O)[C@H](Cc1ccccc1)N1Cc2ccccc2C1=O | 75.5*
Cn1c(N)c(C(=O)COC(=O)CNC(=O)c2ccccc2)c(=O)n(C)c1=O | -0.4
C[C@]12c3[nH]c4cc(-c5ccco5)ccc4c3CCN1C(=O)[C@@H](CC(=O)NCc1ccco1)C[C@@H]2C(=O)N1CCCCC1 | 0.0
Cc1cccc(NS(=O)(=O)c2ccc(S(=O)(=O)N3CCCC3)cc2)c1 | 206.0*
COc1cc(CC2C(=O)Nc3ccccc32)cc(C)c1O (configuration not stated) | 52.3*
C[C@@H]1CN([C@H](C)CO)C(=O)CCCn2cc(nn2)CO[C@H]1CN(C)Cc1ccc2c(c1)OCO2 | -0.2
CC(C)NC(=O)N(C)C[C@H]1Oc2ccc(NC(=O)CCC(F)(F)F)cc2CC(=O)N([C@H](C)CO)C[C@H]1C | 19.5
C[C@H](CO)N1C[C@H](C)[C@@H](CN(C)Cc2ccccn2)Oc2ncc(C#CC(C)(C)O)cc2C1=O | 0.1
Cc1ccccc1S(=O)(=O)NCC[C@H]1CC[C@H](NS(=O)(=O)c2ccccc2C)[C@@H](CO)O1 | -0.2
Cc1ccc(C(C(=O)NCC2CCCO2)N(C(=O)c2snc(C(N)=O)c2N)c2ccc(C)c(C)c2)o1 (configuration not stated) | 0.2
CC(C)COC(=O)N(C)C[C@H]1OCc2cn(nn2)CCCC(=O)N([C@H](C)CO)C[C@H]1C | 0.0
Cc1ccc2ncnc(Oc3ncccc3[N+](=O)[O-])c2c1 | -0.4
C[C@@H]1CN([C@@H](C)CO)C(=O)c2cc(NS(=O)(=O)c3cn(C)cn3)ccc2O[C@H]1CN(C)C(=O)Nc1ccc2c(c1)OCO2 | -1.9
O=C(CN1CCN(c2ccc(O)cc2)CC1)Nc1ccccc1C(=O)NCCc1ccccc1 | 66.5*
Cc1noc(C)c1S(=O)(=O)Nc1ccc2c(c1)CC(=O)N([C@@H](C)CO)C[C@@H](C)[C@@H](CN(C)C(=O)Nc1ccccc1)O2 | -0.1
Cc1noc(C)c1NC(=O)N(C)C[C@H]1Oc2ccc(NC(=O)Nc3ccc4c(c3)OCO4)cc2CC(=O)N([C@@H](C)CO)C[C@H]1C | -0.1
O=C(CCCCCNC(=O)c1ccccc1Br)N=Nc1c(O)[nH]c2ccccc12 | 88.1*
COCCNC(=O)c1cc2c(c(-c3cccc(-c4cccc(OC)c4)c3)n1)[C@H](CCO)N(S(=O)C(C)(C)C)C2 (some centres not stated) | -1.5
CN(C)CC(=O)Nc1ccc2c(c1)[C@H]1C[C@H](CC(=O)NCc3ccncc3)O[C@@H](CO)[C@H]1O2 | 0.5
C[C@@H]1CN([C@H](C)CO)C(=O)Cc2cc(NS(=O)(=O)c3ccc(Cl)cc3)ccc2O[C@@H]1CN(C)S(=O)(=O)c1ccc(F)cc1 | -0.7
SMILES | E-sel inducer
CCCC(=O)Nc1ccc2c(c1)C(=O)N(C)[C@H]1CC[C@@H](CC(=O)Nc3ccccc3)O[C@H]1CO2 | 0.0
C[C@@H]1CCCCO[C@H](CN(C)CC2CCCCC2)[C@H](C)CN([C@H](C)CO)C(=O)c2cc(NC(=O)CCCN(C)C)ccc2O1 | -0.1
Cc1ccc(N/N=C(\C#N)C(N)=S)cc1C | 6.4
CCNC(=O)Nc1ccc2c(c1)C(=O)N(C)[C@H]1CC[C@H](CC(=O)NCc3ccccc3F)O[C@@H]1CO2 | 0.0
COc1ccc2c3c(n(C)c2c1)[C@H](CO)N(C)CC31CN(C(=O)c2ccc3c(c2)OCO3)C1 | 0.0
CC(C)Cc1nc2ccccc2[nH]1 | -0.3
CC(C)Sc1nc2c(cnn2-c2ccccc2)c(=O)[nH]1 | 0.0
